ChEMBL document CHEMBL1926569, “Novel (E)-1-(4-methyl-2-(alkylamino)thiazol-5-yl)-3-arylprop-2-en-1-ones as potent antimicrobial agents” (2011)
Converted amounts (≈) assume the structure as drawn.

What was measured:
[1] = test system: Pseudomonas aeruginosa; test: Ratio of ampicillin MIC to compound MIC for Pseudomonas aeruginosa ATCC 27853; type: functional
[2] = test system: Aspergillus ochraceus; test: Antifungal activity against Aspergillus ochraceus ATCC 12066 incubated for 72 hrs followed by serial sub-cultivation for 72 hrs by serial dilution technique; type: functional; conditions: ATCC 12066, 72 h
Procedure, shortened: (§1)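 MFC: material from 72 h malt broth microdilution wells was serially sub-cultured into fresh broth plates and incubated a further 72 h at 28 °C. Fungicidal concentration is taken from growth after sub-culture. Duplicate, repeated three times.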

[3] = test system: Bacillus cereus; test: Antibacterial activity against clinical isolate of Bacillus cereus incubated for 24 hrs followed by serial sub-cultivation for 24 hrs by microdilution; type: functional
Procedure, shortened: (§2)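 MBC: after the 24 h LB broth microdilution (1.0 × 10⁴ CFU per well, 160 rpm), wells were serially sub-cultured into fresh broth plates and incubated a further 24 h. MBC is the lowest concentration with no visible growth, taken as 99.5% killing of the original inoculum. Duplicate, repeated three times.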

[4] = test system: Trichoderma viride; test: Antifungal activity against Trichoderma viride IAM 5061 incubated for 72 hrs followed by serial sub-cultivation for 72 hrs by serial dilution technique; type: functional; conditions: IAM 5061, 72 h; procedure, shortened: as §1
[5] = test system: Candida albicans; test: Antifungal activity against Candida albicans isolated from human incubated for 72 hrs followed by serial sub-cultivation for 72 hrs by serial dilution technique; type: functional; procedure, shortened: as §1
[6] = test system: Listeria monocytogenes; test: Antibacterial activity against Listeria monocytogenes NCTC 7973 after 24 hrs by microdilution method; type: functional; conditions: NCTC 7973, 24 h
Procedure, shortened: (§3)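 Broth microdilution in 96-well plates. Bacterial suspensions were adjusted in sterile saline to 1.0 × 10⁵ CFU/ml, prepared daily and kept at 4 °C. Compound was added to LB broth with 1.0 × 10⁴ CFU per well and shaken at 160 rpm for 24 h at […] (so in the source). MIC is the lowest concentration with no visible growth under a binocular microscope. OD655 was also read. Duplicate, repeated three times.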

[7] = test system: Enterococcus faecalis; test: Antibacterial activity against Enterococcus faecalis isolated from human after 24 hrs by microdilution method; type: functional; procedure, shortened: as §3
[8] = test system: Candida albicans; test: Ratio of ketoconazole to compound for Candida albicans isolated from human; type: functional
[9] = test system: Penicillium ochrochloron; test: Antifungal activity against Penicillium ochrochloron ATCC 9112 after 72 hrs by serial dilution technique; type: functional; conditions: ATCC 9112, 72 h
Procedure, shortened: (§4)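 Modified microdilution in 96-well plates. Fungi were kept on malt agar at 4 °C. Spores were washed off in sterile 0.85% saline with 0.1% Tween 80. Compounds were dissolved at 1 mg/ml in 5% DMSO with 0.1% Tween 80 and added to malt broth with inoculum. Plates were shaken at 160 rpm for 72 h at 28 °C. Duplicate, repeated three times.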

[10] = test system: Salmonella typhimurium; test: Antibacterial activity against Salmonella Typhimurium ATCC 13311 incubated for 24 hrs followed by serial sub-cultivation for 24 hrs by microdilution; type: functional, Salmonella enterica subsp. enterica serovar Typhimurium; conditions: Salmonella enterica, ATCC 13311, 24 h; procedure, shortened: as §2
[11] = test system: Penicillium ochrochloron; test: Ratio of ketoconazole to compound for Penicillium ochrochloron ATCC 9112; type: functional
[12] = test system: Trichoderma viride; test: Ratio of bifonazole to compound for Trichoderma viride IAM 5061; type: functional
[13] = test system: Aspergillus ochraceus; test: Antifungal activity against Aspergillus ochraceus after 72 hrs by serial dilution technique
[14] = test system: Enterococcus faecalis; test: Antibacterial activity against Enterococcus faecalis isolated from human incubated for 24 hrs followed by serial sub-cultivation for 24 hrs by microdilution; type: functional; procedure, shortened: as §2
[15] = test system: Talaromyces funiculosus; test: Antifungal activity against Penicillium funiculosum ATCC 36839 after 72 hrs by serial dilution technique; type: functional; conditions: ATCC 36839, 72 h; procedure, shortened: as §4
[16] = test system: Aspergillus ochraceus; test: Ratio of ketoconazole to compound for Aspergillus ochraceus ATCC 12066; type: functional
[17] = test system: Bacillus cereus; test: Antibacterial activity against clinical isolate of Bacillus cereus after 24 hrs by microdilution method; type: functional; procedure, shortened: as §3
[18] = test system: Aspergillus niger; test: Antifungal activity against Aspergillus niger ATCC 6275 incubated for 72 hrs followed by serial sub-cultivation for 72 hrs by serial dilution technique; type: functional; conditions: ATCC 6275, 72 h; procedure, shortened: as §1
[19] = test system: Aspergillus fumigatus; test: Antifungal activity against Aspergillus fumigatus isolated from human incubated for 72 hrs followed by serial sub-cultivation for 72 hrs by serial dilution technique; type: functional; procedure, shortened: as §1
[20] = test system: Listeria monocytogenes; test: Antibacterial activity against Listeria monocytogenes NCTC 7973 incubated for 24 hrs followed by serial sub-cultivation for 24 hrs by microdilution; type: functional; conditions: NCTC 7973, 24 h; procedure, shortened: as §2
[21] = test system: Staphylococcus aureus; test: Antibacterial activity against Staphylococcus aureus ATCC 6538 incubated for 24 hrs followed by serial sub-cultivation for 24 hrs by microdilution method; type: functional; conditions: ATCC 6538, 24 h; procedure, shortened: as §2
[22] = test system: Staphylococcus aureus; test: Antibacterial activity against Staphylococcus aureus ATCC 6538 after 24 hrs by microdilution method; type: functional; conditions: ATCC 6538, 24 h; procedure, shortened: as §3
[23] = test system: Aspergillus niger; test: Ratio of bifonazole to compound for Aspergillus niger ATCC 6275; type: functional
[24] = test system: Aspergillus ochraceus; test: Ratio of bifonazole to compound for Aspergillus ochraceus ATCC 12066; type: functional
[25] = test system: Salmonella typhimurium; test: Antibacterial activity against Salmonella Typhimurium ATCC 13311 after 24 hrs by microdilution method; type: functional, Salmonella enterica subsp. enterica serovar Typhimurium; conditions: Salmonella enterica, ATCC 13311, 24 h; procedure, shortened: as §3
[26] = test system: Micrococcus flavus; test: Antibacterial activity against Micrococcus flavus ATCC 10240 incubated for 24 hrs followed by serial sub-cultivation for 24 hrs by microdilution; type: functional; conditions: ATCC 10240, 24 h; procedure, shortened: as §2
[27] = test system: Talaromyces funiculosus; test: Ratio of bifonazole to compound for Penicillium funiculosum ATCC 36839; type: functional
[28] = test system: Talaromyces funiculosus; test: Antifungal activity against Penicillium funiculosum ATCC 36839 incubated for 72 hrs followed by serial sub-cultivation for 72 hrs by serial dilution technique; type: functional; conditions: ATCC 36839, 72 h; procedure, shortened: as §1
[29] = test system: Escherichia coli; test: Antibacterial activity against Escherichia coli ATCC 35210 after 24 hrs by microdilution method; type: functional; conditions: ATCC 35210, 24 h; procedure, shortened: as §3
[30] = test system: Aspergillus flavus; test: Antifungal activity against Aspergillus flavus ATCC 9643 after 72 hrs by serial dilution technique; type: functional; conditions: ATCC 9643, 72 h; procedure, shortened: as §4
[31] = test system: Pseudomonas aeruginosa; test: Antibacterial activity against Pseudomonas aeruginosa ATCC 27853 incubated for 24 hrs followed by serial sub-cultivation for 24 hrs by microdilution; type: functional; conditions: ATCC 27853, 24 h; procedure, shortened: as §2
[32] = test system: Aspergillus flavus; test: Antifungal activity against Aspergillus flavus ATCC 9643 incubated for 72 hrs followed by serial sub-cultivation for 72 hrs by serial dilution technique; type: functional; conditions: ATCC 9643, 72 h; procedure, shortened: as §1
[33] = test system: Aspergillus fumigatus; test: Ratio of ketoconazole to compound for Aspergillus fumigatus isolated from human; type: functional
[34] = test system: Trichoderma viride; test: Antifungal activity against Trichoderma viride IAM 5061 after 72 hrs by serial dilution technique; type: functional; conditions: IAM 5061, 72 h; procedure, shortened: as §4
[35] = test system: Aspergillus ochraceus; test: Antifungal activity against Aspergillus ochraceus ATCC 12066 after 72 hrs by serial dilution technique; type: functional; conditions: ATCC 12066, 72 h; procedure, shortened: as §4
[36] = test system: Candida albicans; test: Ratio of bifonazole to compound for Candida albicans isolated from human; type: functional
[37] = test system: Pseudomonas aeruginosa; test: Antibacterial activity against Pseudomonas aeruginosa ATCC 27853 after 24 hrs by microdilution method; type: functional; conditions: ATCC 27853, 24 h; procedure, shortened: as §3
[38] = test system: Penicillium ochrochloron; test: Antifungal activity against Penicillium ochrochloron ATCC 9112 incubated for 72 hrs followed by serial sub-cultivation for 72 hrs by serial dilution technique; type: functional; conditions: ATCC 9112, 72 h; procedure, shortened: as §1
[39] = test system: Escherichia coli; test: Antibacterial activity against Escherichia coli ATCC 35210 incubated for 24 hrs followed by serial sub-cultivation for 24 hrs by microdilution; type: functional; conditions: ATCC 35210, 24 h; procedure, shortened: as §2
[40] = test system: Aspergillus niger; test: Antifungal activity against Aspergillus niger ATCC 6275 after 72 hrs by serial dilution technique; type: functional; conditions: ATCC 6275, 72 h; procedure, shortened: as §4
[41] = test system: Candida albicans; test: Antifungal activity against Candida albicans isolated from human after 72 hrs by serial dilution technique; type: functional; procedure, shortened: as §4
[42] = test system: Micrococcus flavus; test: Antibacterial activity against Micrococcus flavus ATCC 10240 after 24 hrs by microdilution method; type: functional; conditions: ATCC 10240, 24 h; procedure, shortened: as §3
[43] = test system: Penicillium ochrochloron; test: Ratio of bifonazole to compound for Penicillium ochrochloron ATCC 9112; type: functional

MIC [6]: 110 µM (≈ 30 µg/mL)
MIC [7]: 55.1 µM (≈ 15 µg/mL)
MIC [9]: 36.8 µM (≈ 10 µg/mL)
MIC [13]: 36.8 µM (≈ 10 µg/mL)
MIC [15]: 36.8 µM (≈ 10 µg/mL)
MIC [17]: 73.5 µM (≈ 20 µg/mL)
MIC [22]: 73.5 µM (≈ 20 µg/mL)
MIC [25]: 36.8 µM (≈ 10 µg/mL)
MIC [29]: 73.5 µM (≈ 20 µg/mL)
MIC [30]: 73.5 µM (≈ 20 µg/mL)
MIC [34]: 36.8 µM (≈ 10 µg/mL)
MIC [35]: 73.5 µM (≈ 20 µg/mL)
MIC [37]: 73.5 µM (≈ 20 µg/mL)
MIC [40]: 55.1 µM (≈ 15 µg/mL)
MIC [41]: 36.8 µM (≈ 10 µg/mL)
MIC [42]: 91.9 µM (≈ 25 µg/mL)
Compound: CCNc1nc(C)c(C(=O)/C=C/c2ccccc2)s1
Ratio [1]: 10
MFC [2]: 91.9 µM (≈ 25 µg/mL)
MBC [3]: 73.5 µM (≈ 20 µg/mL)
MFC [4]: 73.5 µM (≈ 20 µg/mL)
MFC [5]: 73.5 µM (≈ 20 µg/mL)
Ratio [8]: 10
MBC [10]: 91.9 µM (≈ 25 µg/mL)
Ratio [11]: 10
Ratio [12]: 10
MBC [14]: 73.5 µM (≈ 20 µg/mL)
Ratio [16]: 10
MFC [18]: 73.5 µM (≈ 20 µg/mL)
MFC [19]: 73.5 µM (≈ 20 µg/mL)
MBC [20]: 110 µM (≈ 30 µg/mL)
MBC [21]: 110 µM (≈ 30 µg/mL)
Ratio [23]: 10
Ratio [24]: 10
MBC [26]: 110 µM (≈ 30 µg/mL)
Ratio [27]: 10
MFC [28]: 73.5 µM (≈ 20 µg/mL)
MBC [31]: 73.5 µM (≈ 20 µg/mL)
MFC [32]: 91.9 µM (≈ 25 µg/mL)
Ratio [33]: 10
Ratio [36]: 10
MFC [38]: 73.5 µM (≈ 20 µg/mL)
MBC [39]: 110 µM (≈ 30 µg/mL)
Ratio [43]: 10
